Peptide text beside a SMILES is read from it.
Legend:
Format in all cases: physicochemical
[1] = Turbidity measurement of temperature-dependent coacervation
How it was run: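 Peptides were dissolved in pure water at various concentrations. Turbidity at 400 nm was followed while the temperature was raised or lowered at 0.5 °C/min starting from 5 °C. Each concentration was run at least three times. Tt was taken as the temperature at which turbidity reached half its maximum.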

[2] = Logarithmic fit of Tt against molar peptide concentration; settings: pure water
How it was run: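 Tt for each peptide was obtained by turbidity at 400 nm in pure water at several concentrations, measured at least three times per concentration. Tt was plotted against the logarithm of molar peptide concentration and fitted as a logarithmic function. C37 was obtained by logarithmic extrapolation to Tt = 37 °C. The concentration needed at 50 °C was computed from formula (1).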

[3] = Scanning electron microscopy of aggregates; settings: 0.10 mg/mL aqueous solution incubated at 50 °C for 3 h (Figure S6)
How it was run: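 Peptide in water at 0.1 mg/mL was incubated at 50 °C for 3 h, dropped on a cover glass and air-dried at 50 °C. The residue was rinsed gently three times with distilled water and air-dried again. Samples were platinum sputter-coated (5 nm) and imaged at 5.00 kV at 500× and 2000× magnification.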

| coacervation (turbidity change on heating) ([1]; peptide 20–50 mg/mL in pure water, turbidity at 400 nm (Figure S2)) | peptide concentration at which coacervation is exhibited / required ([1]; pure water, turbidity at 400 nm, 0.5 °C/min from 5 °C) | concentration required to show coacervation at 50 °C ([2]; calculated with formula (1)) | C37 (peptide concentration to attain Tt at 37 °C) ([2]; logarithmic extrapolation of the Tt vs peptide concentration graph) [mM] | morphology by SEM [3] | SMILES |
| --- | --- | --- | --- | --- | --- |
| no coacervation | – | – | – | – | CC(C)[C@H](NC(=O)CNC(=O)[C@@H]1CCCN1C(=O)[C@H](Cc1ccccc1)NC(=O)CNC(=O)[C@@H](NC(=O)CNC(=O)[C@@H]1CCCN1C(=O)[C@H](Cc1ccccc1)NC(=O)CNC(=O)[C@@H](NC(=O)CNC(=O)[C@@H]1CCCN1C(=O)[C@@H](N)Cc1ccccc1)C(C)C)C(C)C)C(=O)NCC(N)=O [F3, H-(FPGVG)3-NH2] (H-FPGVGFPGVGFPGVG-NH2) |
| – | at least 20 mg/mL | at least 8.09 mM | 11.7 | spherical structures were not formed | CC(C)[C@H](NC(=O)CNC(=O)[C@@H]1CCCN1C(=O)[C@H](Cc1ccccc1)NC(=O)CNC(=O)[C@@H](NC(=O)CNC(=O)[C@@H]1CCCN1C(=O)[C@H](Cc1ccccc1)NC(=O)CNC(=O)[C@@H](NC(=O)CNC(=O)[C@@H]1CCCN1C(=O)[C@H](Cc1ccccc1)NC(=O)CNC(=O)[C@@H](NC(=O)CNC(=O)[C@@H]1CCCN1C(=O)[C@H](Cc1ccccc1)NC(=O)CNC(=O)[C@@H](NC(=O)CNC(=O)[C@@H]1CCCN1C(=O)[C@@H](N)Cc1ccccc1)C(C)C)C(C)C)C(C)C)C(C)C)C(=O)NCC(N)=O [F5, H-(FPGVG)5-NH2] (H-FPGVGFPGVGFPGVGFPGVGFPGVG-NH2) |
